Hits are enriched below; roughly 5.7% of the tested compounds scored in any of these assays.
Calb FLC – affects C. albicans growth with fluconazole | growth inhibition, % (concentration not given with the values) | 300,000 compounds, 0.57% hits | AID 1979 | C. albicans CaCi-2 (fluconazole-resistant clinical isolate) + fluconazole, Alamar Blue growth, 48 h;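 active means growth inhibition above about 58% in most replicates, limit read from the data, passing the limit was not always enough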;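 further: all wells also contain fluconazole at 8 µg/ml as a sub-toxic cotreatment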
SKKanGAS inh – SKKanGAS growth inhibition; S. pyogenes SKKanGAS, kanamycin growth, BacTiter-Glo, 6 h; inhibition, % at 7.5 µM; 300,000 compounds, 1.3% hits;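 active means mean replicate score, as percent of positive control median, at least 50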;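 further: strain carries kanamycin resistance gene driven by streptokinase promoter and grows in 40 µg/ml kanamycin; loss of luminescence reflects streptokinase promoter inhibition or plain growth inhibition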
T cruzi repl – blocks replication of Trypanosoma cruzi | T. cruzi beta-gal in NIH3T3, luminescence, 90 h | inhibition, % (no concentration beside the values) | 300,000 compounds, 1.4% hits | AID 1885;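 active means mean inhibition across valid replicates above about 55%, limit read from the data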;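 further: signal also drops with host cell toxicity which is not excluded here; higher percent means less beta-gal luminescence so fewer parasites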
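System: mouse NIH/3T3 fibroblasts infected with β-gal-expressing T. cruzi Tulahuen C4 / Input: NIH/3T3 cells, 5,000 per well / Buffer or medium: Low-serum DMEM with 2% FBS / Probe or stimulus: 5000 reporter trypomastigotes per well / Schedule: ≥90 h infection period, 3 h prior cell attachment / Measured by: GalScreen luminescence, 60 min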
Beta apoptosis – beta cell apoptosis inhibition; protection from apoptosis, % (test concentration not listed); 300,000 compounds, 0.8% hits; INS-1E cytokine-induced death, ATP luminescence, 48 h; percent of positive-control rescue, neutral wells zero;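 active means Every replicate reaches about 75%, or at least half do and their mean reaches it too, limit read from the data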;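 further: higher means more ATP so stronger rescue from cytokine killing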
Mdm2 MdmX PPI – human Mdm2/MdmX binding inhibition; O15151+Q00987; SaOS-2 split-luciferase Mdm2/MdmX complementation, luminescence; inhibition, % at 8 µM; 330,000 compounds, 3% hits;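 active means inhibition of at least 50% at 8 µM in the primary screen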
Target sequence (O15151 whole entry, looked up): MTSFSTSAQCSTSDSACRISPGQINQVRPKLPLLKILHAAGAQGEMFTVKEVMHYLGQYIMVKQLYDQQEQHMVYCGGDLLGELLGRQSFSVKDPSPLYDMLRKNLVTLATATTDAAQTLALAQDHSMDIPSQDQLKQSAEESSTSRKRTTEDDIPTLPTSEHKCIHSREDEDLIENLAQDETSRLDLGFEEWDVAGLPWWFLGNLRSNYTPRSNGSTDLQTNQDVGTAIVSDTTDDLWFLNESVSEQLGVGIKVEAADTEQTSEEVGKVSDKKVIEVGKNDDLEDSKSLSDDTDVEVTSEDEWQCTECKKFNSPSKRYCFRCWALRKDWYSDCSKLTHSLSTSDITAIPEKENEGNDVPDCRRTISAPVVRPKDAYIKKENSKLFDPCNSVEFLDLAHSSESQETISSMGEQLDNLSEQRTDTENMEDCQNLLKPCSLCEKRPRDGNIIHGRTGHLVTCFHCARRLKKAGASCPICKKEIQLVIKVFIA
Target sequence (Q00987 whole entry, looked up): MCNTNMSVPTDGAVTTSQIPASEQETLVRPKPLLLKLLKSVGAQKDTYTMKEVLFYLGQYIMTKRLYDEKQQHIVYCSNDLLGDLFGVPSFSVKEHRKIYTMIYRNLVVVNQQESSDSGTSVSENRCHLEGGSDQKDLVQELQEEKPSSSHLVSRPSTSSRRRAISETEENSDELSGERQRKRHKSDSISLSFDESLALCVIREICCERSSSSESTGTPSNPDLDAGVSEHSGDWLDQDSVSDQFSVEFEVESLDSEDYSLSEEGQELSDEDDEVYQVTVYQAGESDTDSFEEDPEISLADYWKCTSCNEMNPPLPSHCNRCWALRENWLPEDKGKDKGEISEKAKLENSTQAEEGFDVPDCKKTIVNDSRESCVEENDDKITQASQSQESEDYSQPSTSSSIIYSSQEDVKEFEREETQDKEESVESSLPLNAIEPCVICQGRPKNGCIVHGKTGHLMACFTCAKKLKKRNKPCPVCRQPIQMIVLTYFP
CSC inhib – cancer stem cell inhibition. cancer stem cell-like cells viability, luminescence. inhibition, % at 7.5 µM. 300,000 compounds, 1.1% hits; in the data active means inhibition above about 75%; tested in HMLE shEcad cells
Mdm2-MdmX conf – confirmation of human Mdm2/MdmX interaction inhibitors; shares compounds with Mdm2 MdmX PPI; Mdm2-MdmX binding, luminescent assay; inhibition, % at 8 µM; 10,000 compounds, 55% hits; in the data active means inhibition above about 40%
Full FLuc ctr – counter-screen for Mdm2/MdmX inhibitors: full-length luciferase; shares compounds with Mdm2 MdmX PPI; SaOS-2 full-length luciferase counterscreen, luminescence; inhibition, % at 8 µM; 6,200 compounds, 77% hits;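 active means mean inhibition at 8 µM reaching about 37%, which flags the compound as non-specific, limit read from the data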;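 further: p53-null SaOS-2 cells with luciferase driven by a doxycycline-inducible promoter; compound on cells about two nights before reading with doxycycline added after day one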
A number is an active result.

How did Cc1ccccc1NCc1ccc(O)c2ncccc12 do in these assays?
Calb FLC: inactive; SKKanGAS inh: inactive; T cruzi repl: inactive; Mdm2 MdmX PPI: 83.9; CSC inhib: inactive; Mdm2-MdmX conf: 76.0; Full FLuc ctr: 41.3

How did Cc1cc(C)nc(NC(=NCCc2c[nH]c3ccccc23)NC(=O)C(C)(C)C)n1 do in these assays?
Calb FLC: inactive; SKKanGAS inh: inactive; T cruzi repl: 61; Beta apoptosis: inactive; Mdm2 MdmX PPI: 52; CSC inhib: inactive; Mdm2-MdmX conf: inactive

How did Cc1cc(C)n(-c2cc(N3CCN(S(=O)(=O)c4ccc(Br)cc4)CC3)ccc2[N+](=O)[O-])n1 do in these assays?
Calb FLC: inactive; SKKanGAS inh: inactive; T cruzi repl: inactive; Beta apoptosis: inactive; Mdm2 MdmX PPI: inactive; CSC inhib: inactive

Results for COCCN(Cc1ccc(C)c(Br)c1)C(=O)Cn1cnc(S(=O)(=O)N2CCCC2)c1 ?
Calb FLC: inactive; SKKanGAS inh: inactive; T cruzi repl: inactive; Beta apoptosis: inactive; Mdm2 MdmX PPI: inactive; CSC inhib: inactive

What do the screens show for `Nc1ccc(C(=O)OCc2nc3c(ccc4ccccc43)[nH]2)cc1`?
Calb FLC: inactive; SKKanGAS inh: inactive; T cruzi repl: inactive; Beta apoptosis: inactive; Mdm2 MdmX PPI: inactive; CSC inhib: inactive

What do the screens show for `O=c1[nH]cnc2c1c(-c1ccccc1)cn2-c1ccccc1`?
Calb FLC: inactive; SKKanGAS inh: inactive; T cruzi repl: inactive; Beta apoptosis: inactive; Mdm2 MdmX PPI: inactive; CSC inhib: inactive

Results for CN(C)C(=O)CCc1ccc2c3c([nH]c2c1)[C@]1(CCc2ccccc2)[C@@H](C(=O)N2CCCCC2)C[C@H](CC(=O)NCc2ccco2)C(=O)N1CC3 ?
Mdm2 MdmX PPI: 97.8; Mdm2-MdmX conf: 74.0; Full FLuc ctr: 51.4

Results for O=C(COc1cc(O)c2c(=O)cc(-c3ccccc3)oc2c1)c1ccccc1 ?
Calb FLC: inactive; SKKanGAS inh: inactive; T cruzi repl: inactive; Beta apoptosis: inactive; Mdm2 MdmX PPI: inactive; CSC inhib: inactive

Results for O=C(CN1c2ccccc2Sc2ccccc21)NNC(=O)Nc1cccc(Cl)c1 ?
Calb FLC: inactive; SKKanGAS inh: 49.9; T cruzi repl: inactive; Beta apoptosis: inconclusive; Mdm2 MdmX PPI: 67.4; CSC inhib: 82.4; Mdm2-MdmX conf: inactive; Full FLuc ctr: 90.1

Results for N/C(=N\c1nc(CSc2ccccn2)cc(=O)[nH]1)Nc1ccc(Cl)cc1Cl ?
Calb FLC: inactive; SKKanGAS inh: inactive; T cruzi repl: inactive; Beta apoptosis: inactive; Mdm2 MdmX PPI: 64; Mdm2-MdmX conf: inactive

How did COc1ccc(Cn2c(SCc3ccccc3C)nc3cc(OC)c(OC)cc3c2=N)cc1 do in these assays?
Calb FLC: inactive; SKKanGAS inh: 60; T cruzi repl: inactive; Beta apoptosis: 108; Mdm2 MdmX PPI: 97; CSC inhib: 100; Mdm2-MdmX conf: 52; Full FLuc ctr: 48

Results for CCc1ccc2oc(C(=O)N3CCN(c4ccccc4OC)CC3)cc(=O)c2c1 ?
Calb FLC: inactive; SKKanGAS inh: inactive; T cruzi repl: inactive; Beta apoptosis: inactive; Mdm2 MdmX PPI: 59.6; CSC inhib: inactive; Mdm2-MdmX conf: 49.5; Full FLuc ctr: 40.4

How did O=C(NCc1nnc2c3ccccc3c(-c3ccccc3)nn12)c1ccccc1Cl do in these assays?
Calb FLC: inactive; SKKanGAS inh: inactive; T cruzi repl: inactive; Beta apoptosis: inactive; Mdm2 MdmX PPI: inactive; CSC inhib: inactive

What do the screens show for `CN1CCN(c2ccc(C(=O)c3cn(-c4ccc(F)c(Cl)c4)nn3)cc2)CC1`?
Calb FLC: inactive; SKKanGAS inh: inactive; T cruzi repl: inactive; Beta apoptosis: inactive; Mdm2 MdmX PPI: 81; CSC inhib: inactive; Mdm2-MdmX conf: 42; Full FLuc ctr: 91

Results for Cc1ccc(-c2nc3ncccc3o2)cc1NC(=O)c1sc2ccccc2c1Cl ?
Calb FLC: inactive; SKKanGAS inh: inactive; T cruzi repl: inactive; Beta apoptosis: inactive; Mdm2 MdmX PPI: 83; CSC inhib: inactive; Mdm2-MdmX conf: inactive

Results for O=C1/C(=C/c2ccc(O)c([N+](=O)[O-])c2)SC(=S)N1Cc1ccccc1 ?
Calb FLC: inactive; SKKanGAS inh: inactive; T cruzi repl: inactive; Beta apoptosis: inactive; Mdm2 MdmX PPI: 62; Mdm2-MdmX conf: 45; Full FLuc ctr: 71

What do the screens show for `COCCN(C(=O)c1sc2ccccc2c1Cl)c1c(N)n(CC(C)C)c(=O)[nH]c1=O`?
Beta apoptosis: inactive; Mdm2 MdmX PPI: inactive; CSC inhib: inactive

Results for C=CCc1cccc(C2Nc3ccccc3C(=O)N2O)c1O (configuration not stated) ?
Calb FLC: inactive; SKKanGAS inh: inactive; T cruzi repl: inactive; Beta apoptosis: inactive; Mdm2 MdmX PPI: 71.9; Mdm2-MdmX conf: inactive

What do the screens show for `CCN1C(=O)[C@@H]2[C@@H](c3ccc(-c4ccc(F)cc4)cc3)N3CCCC[C@@]3(C(=O)OC)[C@@H]2C1=O`?
Calb FLC: inactive; SKKanGAS inh: inactive; T cruzi repl: inactive; Beta apoptosis: inactive; Mdm2 MdmX PPI: inactive; CSC inhib: inactive

What do the screens show for `CCCn1c(N)c(C(=O)CSc2nc3ccccc3s2)c(=O)[nH]c1=O`?
Calb FLC: inactive; SKKanGAS inh: inactive; T cruzi repl: inactive; Beta apoptosis: inactive; Mdm2 MdmX PPI: 82; CSC inhib: inactive; Mdm2-MdmX conf: 79; Full FLuc ctr: 49

Results for O=C(CCS(=O)(=O)c1ccccc1)Nc1nc(-c2ccc(F)cc2)cs1 ?
Calb FLC: inactive; SKKanGAS inh: inactive; T cruzi repl: inactive; Beta apoptosis: inactive; Mdm2 MdmX PPI: 60.0; CSC inhib: inconclusive; Mdm2-MdmX conf: 43.2; Full FLuc ctr: 53.0

Results for COc1cc(C(CC(=O)N2CCCC2)c2c(OC)cc(OC)c3c(-c4ccccc4)cc(=O)oc23)cc(OC)c1OC (configuration not stated) ?
Calb FLC: inactive; SKKanGAS inh: inactive; T cruzi repl: inactive; Beta apoptosis: inactive; Mdm2 MdmX PPI: inactive; CSC inhib: inactive

What do the screens show for `COc1cc(/C=N/Nc2nc(Nc3ccccc3)nc(-n3nc(C)cc3C)n2)cc(OC)c1OC`?
Calb FLC: inactive; SKKanGAS inh: 75; T cruzi repl: 55; Beta apoptosis: inactive; Mdm2 MdmX PPI: 69; CSC inhib: 102; Mdm2-MdmX conf: 66; Full FLuc ctr: 78

Results for O=C(Cn1cc([N+](=O)[O-])ccc1=O)NC1CCCCC1 ?
Beta apoptosis: inactive; Mdm2 MdmX PPI: inactive

How did C=CCOc1ccc(/C=C/C(=O)OCC(=O)Nc2c(C)n(C)n(-c3ccccc3)c2=O)cc1 do in these assays?
Calb FLC: inactive; SKKanGAS inh: inactive; T cruzi repl: inactive; Beta apoptosis: inactive; Mdm2 MdmX PPI: inactive; CSC inhib: inactive

Results for O=c1[nH]c(Nc2nc3ccccc3o2)nc2c1CCCC2 ?
Calb FLC: inactive; SKKanGAS inh: inactive; T cruzi repl: 60; Beta apoptosis: inactive; Mdm2 MdmX PPI: 100; CSC inhib: inactive; Mdm2-MdmX conf: 75; Full FLuc ctr: 79

Results for COc1ccc(C(=O)Nc2cccc(/C(C)=N\NC(=O)c3ccoc3C)c2)cc1OC ?
Calb FLC: inactive; SKKanGAS inh: inactive; T cruzi repl: inactive; Mdm2 MdmX PPI: inactive

What do the screens show for `COc1cc(C(C[N+](=O)[O-])c2c(-c3ccccc3)cc3ccccn23)cc(OC)c1OC` (configuration not stated)?
Calb FLC: inactive; SKKanGAS inh: inactive; T cruzi repl: inactive; Beta apoptosis: inactive; Mdm2 MdmX PPI: 55; CSC inhib: inactive; Mdm2-MdmX conf: inactive

From PubChem BioAssay
